ChEMBL document CHEMBL1649357, “Protective effects of baicalin against ischemia/reperfusion injury in rat liver” (2010)
Activity calls are given as the source filed them. No cut-off for these calls is given here.

Columns and labels:
Rattus norvegicus [1] = experiment: Hepatoprotective activity in Sprague-Dawley rat ischemia-reperfusion model assessed as decrease of glutathione level per gram of liver at 200 mg/kg, ip administered 24 hrs and 1 hr before ischemia relative to control; format: functional; details: route intraperitoneal
In short: (§1)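 Liver homogenate was precipitated with 1% picric acid. Total glutathione was measured by the glutathione reductase/DTNB/NADPH method at 412 nm, and GSSG the same way with 2-vinylpyridine. GSH is the difference, in µmol·g liver-1.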

Rattus norvegicus [2] = experiment: Antiinflammatory activity in Sprague-Dawley rat ischemia-reperfusion model assessed as inhibition of COX2 mRNA expression in liver tissue at 200 mg/kg, ip administered 24 hrs and 1 hr before ischemia by RT-PCR analysis; format: functional, organism-based; design: dose 200 mg/kg
Rattus norvegicus [3] = experiment: Antiinflammatory activity in Sprague-Dawley rat sham operated model assessed as decrease of serum TNFalpha level at 200 mg/kg, ip administered 24 hrs and 1 hr before ischemia by ELISA relative to control; format: functional; details: route intraperitoneal
Rattus norvegicus [4] = experiment: Antiinflammatory activity in Sprague-Dawley rat ischemia-reperfusion model assessed as decrease of serum TNFalpha level at 200 mg/kg, ip administered 24 hrs and 1 hr before ischemia by ELISA relative to control; format: functional; details: route intraperitoneal
Rattus norvegicus [5] = experiment: Hepatoprotective activity in Sprague-Dawley rat ischemia-reperfusion model assessed as decrease of TRADD protein expression in liver tissue at 200 mg/kg, ip administered 24 hrs and 1 hr before ischemia by Western blot analysis; format: functional, organism-based; design: dose 200 mg/kg
Rattus norvegicus [6] = experiment: Hepatoprotective activity in Sprague-Dawley rat sham operated model assessed as decrease of glutathione level per gram of liver at 200 mg/kg, ip administered 24 hrs and 1 hr before ischemia relative to control; format: functional; details: route intraperitoneal; in short: as §1
Rattus norvegicus [7] = experiment: Hepatoprotective activity in Sprague-Dawley rat ischemia-reperfusion model assessed as decrease of malondialdehyde level per gram of protein at 200 mg/kg, ip administered 24 hrs and 1 hr before ischemia relative to control; format: functional; details: route intraperitoneal
Rattus norvegicus [8] = experiment: Hepatoprotective activity in Sprague-Dawley rat ischemia-reperfusion model assessed as protection against histopathologic damage at 200 mg/kg, ip administered 24 hrs and 1 hr before ischemia by TUNEL staining; format: functional; details: route intraperitoneal, in the assay text read “by hematoxylin and eosin staining” for “by TUNEL staining”
In short: (§2)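 Left-lobe tissue was fixed in formalin and paraffin sections (5 µm) were stained with H&E. Injury was scored at 200× by point counting on an ordinal severity scale (grade 0 = minimal or none).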

Rattus norvegicus [9] = experiment: Antiinflammatory activity in Sprague-Dawley rat ischemia-reperfusion model assessed as decrease of TNFalpha mRNA expression in liver tissue at 200 mg/kg, ip administered 24 hrs and 1 hr before ischemia by RT-PCR analysis; format: functional, organism-based; design: dose 200 mg/kg
Rattus norvegicus [10] = experiment: Hepatoprotective activity in Sprague-Dawley rat ischemia-reperfusion model assessed as protection against apoptosis in liver tissue at 200 mg/kg, ip administered 24 hrs and 1 hr before ischemia by TUNEL assay; format: functional, organism-based; design: dose 200 mg/kg
In short: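 TUNEL kit staining was done on liver sections. TUNEL-positive cells were counted in randomly chosen 400× fields per section.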

Rattus norvegicus [11] = experiment: Hepatoprotective activity in Sprague-Dawley rat sham operated model assessed as decrease of mitochondrial swelling in liver tissue at 200 mg/kg, ip administered 24 hrs and 1 hr before ischemia relative to control; format: functional, organism-based; design: dose 200 mg/kg
In short: (§3)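 Mitochondria were isolated by differential centrifugation in sucrose/Tris/EDTA, pH 7.2. Mitochondria (4 mg) were suspended in phosphate buffer pH 7.2 with 250 mM sucrose, 5 mM KH2PO4 and 1 µM rotenone at 25 °C. Initial swelling rate was taken as A520 change per min per mg protein.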

Rattus norvegicus [12] = experiment: Antiinflammatory activity in Sprague-Dawley rat sham operated model assessed as decrease of serum IL-6 level at 200 mg/kg, ip administered 24 hrs and 1 hr before ischemia by ELISA relative to control; format: functional; details: route intraperitoneal
Rattus norvegicus [13] = experiment: Antiinflammatory activity in Sprague-Dawley rat ischemia-reperfusion model assessed as inhibition of nuclear localization of NF-kappaB/p65 subunit in liver tissue at 200 mg/kg, ip administered 24 hrs and 1 hr before ischemia by Western blot analysis; format: functional, organism-based; design: dose 200 mg/kg
In short: (§4)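 Liver homogenates were blotted, and nuclear and cytosolic fractions were isolated with NE-PER reagents. 20 µg protein per lane was run on 10% gels and transferred to nitrocellulose, with 5% milk block for 60 min. Polyclonal antibodies detected iNOS, COX-2, HO-1, NF-κB/p65, IκB-α and lamin B1, with β-actin as control, read by ECL.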

Rattus norvegicus [14] = experiment: Hepatoprotective activity in Sprague-Dawley rat ischemia-reperfusion model assessed as decrease of caspase 8 activity in liver tissue at 200 mg/kg, ip administered 24 hrs and 1 hr before ischemia […] relative to control; format: functional, organism-based; design: dose 200 mg/kg
In short: (§5)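 Liver (1 g) was homogenized in Tris/MgCl2/EGTA buffer and spun at 600g, then 40000g. 30 µg cytosolic protein was preincubated 15 min at room temperature in HEPES/EDTA/NaCl/Triton/10 mM DTT. Fluorogenic substrate was then added at 200 µM and incubated at 37 °C. Fluorescence (ex 400/em 490 nm) was read at 120 min and expressed as % of vehicle I/R.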

Rattus norvegicus [15] = experiment: Antiinflammatory activity in Sprague-Dawley rat ischemia-reperfusion model assessed as inhibition of HO-1 mRNA expression in liver tissue at 200 mg/kg, ip administered 24 hrs and 1 hr before ischemia by RT-PCR analysis; format: functional, organism-based; design: dose 200 mg/kg
Rattus norvegicus [16] = experiment: Antiinflammatory activity in Sprague-Dawley rat ischemia-reperfusion model assessed as inhibition of iNOS protein expression in liver tissue at 200 mg/kg, ip administered 24 hrs and 1 hr before ischemia by Western blot analysis; format: functional, organism-based; design: dose 200 mg/kg; in short: as §4
Rattus norvegicus [17] = experiment: Hepatoprotective activity in Sprague-Dawley rat ischemia-reperfusion model assessed as decrease of serum ALT level at 200 mg/kg, ip administered 24 hrs and 1 hr before ischemia; format: functional; details: route intraperitoneal
In short: (§6)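 Serum ALT was read spectrophotometrically with a kit at 5 h reperfusion, in U·L-1, mean ± SEM, n = 8-10.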

Rattus norvegicus [18] = experiment: Antiinflammatory activity in Sprague-Dawley rat ischemia-reperfusion model assessed as inhibition of COX2 protein expression in liver tissue at 200 mg/kg, ip administered 24 hrs and 1 hr before ischemia by Western blot analysis; format: functional, organism-based; design: dose 200 mg/kg; in short: as §4
Rattus norvegicus [19] = experiment: Antiinflammatory activity in Sprague-Dawley rat ischemia-reperfusion model assessed as inhibition of degradation of IkappaB-alpha in liver tissue at 200 mg/kg, ip administered 24 hrs and 1 hr before ischemia by Western blot analysis; format: functional, organism-based; design: dose 200 mg/kg; in short: as §4
Rattus norvegicus [20] = experiment: Hepatoprotective activity in Sprague-Dawley rat sham operated model assessed as decrease of malondialdehyde level per gram of protein at 200 mg/kg, ip administered 24 hrs and 1 hr before ischemia relative to control; format: functional; details: route intraperitoneal
Rattus norvegicus [21] = experiment: Antiinflammatory activity in Sprague-Dawley rat ischemia-reperfusion model assessed as decrease of IL-6 mRNA expression in liver tissue at 200 mg/kg, ip administered 24 hrs and 1 hr before ischemia by RT-PCR analysis; format: functional, organism-based; design: dose 200 mg/kg
Rattus norvegicus [22] = experiment: Antiinflammatory activity in Sprague-Dawley rat ischemia-reperfusion model assessed as increase in HO-1 protein expression in liver tissue at 200 mg/kg, ip administered 24 hrs and 1 hr before ischemia by Western blot analysis
Rattus norvegicus [23] = experiment: Hepatoprotective activity in Sprague-Dawley rat ischemia-reperfusion model assessed as decrease of caspase 3 activity in liver tissue at 200 mg/kg, ip administered 24 hrs and 1 hr before ischemia […] relative to control; format: functional, organism-based; design: dose 200 mg/kg; in short: as §5
Rattus norvegicus [24] = experiment: Hepatoprotective activity in Sprague-Dawley rat sham operated model assessed as decrease of caspase 3 activity in liver tissue at 200 mg/kg, ip administered 24 hrs and 1 hr before ischemia by fluorogenic peptide substrate assay relative to control
Rattus norvegicus [25] = experiment: Antiinflammatory activity in Sprague-Dawley rat ischemia-reperfusion model assessed as inhibition of iNOS mRNA expression in liver tissue at 200 mg/kg, ip administered 24 hrs and 1 hr before ischemia by RT-PCR analysis; format: functional, organism-based; design: dose 200 mg/kg
Rattus norvegicus [26] = experiment: Hepatoprotective activity in Sprague-Dawley rat sham operated model assessed as decrease of caspase 8 activity in liver tissue at 200 mg/kg, ip administered 24 hrs and 1 hr before ischemia by relative to control
Rattus norvegicus [27] = experiment: Antiinflammatory activity in Sprague-Dawley rat ischemia-reperfusion model assessed as decrease of serum IL-6 level at 200 mg/kg, ip administered 24 hrs and 1 hr before ischemia by ELISA relative to control; format: functional; details: route intraperitoneal
Rattus norvegicus [28] = experiment: Hepatoprotective activity in Sprague-Dawley rat sham operated model assessed as protection against histopathologic damage at 200 mg/kg, ip administered 24 hrs and 1 hr before ischemia by TUNEL staining; format: functional; details: route intraperitoneal, in the assay text read “by hematoxylin and eosin staining” for “by TUNEL staining”; in short: as §2
Rattus norvegicus [29] = experiment: Hepatoprotective activity in Sprague-Dawley rat sham operated model assessed as decrease of serum ALT level at 200 mg/kg, ip administered 24 hrs and 1 hr before ischemia; format: functional; details: route intraperitoneal; in short: as §6
Rattus norvegicus [30] = experiment: Hepatoprotective activity in Sprague-Dawley rat ischemia-reperfusion model assessed as decrease of mitochondrial swelling in liver tissue at 200 mg/kg, ip administered 24 hrs and 1 hr before ischemia relative to control; format: functional, organism-based; design: dose 200 mg/kg; in short: as §3

O=C(O)[C@H]1O[C@@H](Oc2cc3oc(-c4ccccc4)cc(=O)c3c(O)c2O)[C@H](O)[C@@H](O)[C@@H]1O [BAICALIN]
Activity (Rattus norvegicus [1]): 4.98 µmol
inhibition (Rattus norvegicus [2]): Active
Activity (Rattus norvegicus [3]): 17.8 pg/mL
Activity (Rattus norvegicus [4]): 64.8 pg/mL
Activity (Rattus norvegicus [5]): Active
Activity (Rattus norvegicus [6]): 5.5 µmol
Activity (Rattus norvegicus [7]): 0.31 nmol
Activity (Rattus norvegicus [8]): 1.6
Activity (Rattus norvegicus [9]): inactive
Activity (Rattus norvegicus [10]): Active
Activity (Rattus norvegicus [11]): Active
Activity (Rattus norvegicus [12]): 37.6 pg/mL
inhibition (Rattus norvegicus [13]): Active
Activity (Rattus norvegicus [14]): Active
inhibition (Rattus norvegicus [15]): Active
inhibition (Rattus norvegicus [16]): Active
Activity (Rattus norvegicus [17]): 2658.1 U/L
inhibition (Rattus norvegicus [18]): Active
inhibition (Rattus norvegicus [19]): Active
Activity (Rattus norvegicus [20]): 0.35 nmol
Activity (Rattus norvegicus [21]): Active
increase (Rattus norvegicus [22]): Active
Activity (Rattus norvegicus [23]): Active
Activity (Rattus norvegicus [24]): Active
inhibition (Rattus norvegicus [25]): inactive
Activity (Rattus norvegicus [26]): Active
Activity (Rattus norvegicus [27]): 77.4 pg/mL
Activity (Rattus norvegicus [28]): 0.45
Activity (Rattus norvegicus [29]): 42.5 U/L
Activity (Rattus norvegicus [30]): Active
